# Compound activity from PubChem BioAssay.
# DENV2 CPE: protects cells from dengue virus 2 cytopathic effect; DENV2-infected cells, cytopathic effect rescue, plate reader; CPE inhibition, % at 9.99 µM; 350,000 tested, 1.7% active; AID 651640; in the data active = CPE inhibition above about 20%, passing the limit was not always enough; inconclusive = no clear call, values can overlap the other calls; tested in BHK-21 cells;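 also: 0% = median of neutral control wells and 100% = median of positive control wells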
# Statin myotox sup: protects C2C12 myotubes from simvastatin toxicity. AID 602340. 330,000 tested, 0.78% active. rescue of ATP level, % at 7.49 µM. ATP luminescence, 48 h; scaled: DMSO 0, geranylgeraniol control 100;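 active = mean ATP rescue above about 67%, or every replicate alone reaching that limit, limit read from the data, passing the limit was not always enough; inconclusive = no clear call, values can overlap the other calls; inactive = mean under the limit and some replicate under it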;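 also: myotubes were challenged with 10 µM simvastatin during compound exposure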
# Cneo AK release: causes C. neoformans cell lysis; lysis activity, % at 15 µM; 360,000 tested, 0.2% active; adenylate kinase release luminescence, 4 h; normalised: neutral wells 0, clomiphene wells 100; AID 651654;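 active = mean lysis activity across replicates of at least 80%, whatever share of replicates individually reach that level; inactive = mean lysis activity below 80%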
#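 Assay system: log-phase C. neoformans yeast / Quantity: yeast cell density of 5 × 10^6 cells/mL / Medium: fresh YPD growth medium / Compound: single dose / Timing: static 4 h at 37 °C with compound, 1 h detection / Measured by: adenylate kinase release luminescence / Read-out: lysis from increased AK signal / Benchmarks: Clomiphene as positive lysis control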
# PDI turbidity: blocks human protein disulfide isomerase activity. P07237. PDI insulin aggregation turbidity, A650, 90 min. 350,000 tested, 0.052% active. inhibition, % at 10 µM;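 active = mean inhibition across replicates of 30% or more, whatever share of single replicates reach that level; inconclusive = mean inhibition below 30% while every single replicate reaches 30%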
# ERp5 inh: blocks human ERp5 reductase activity on insulin. Q15084. AID 651711. inhibition, % at 9.99 µM. ERp5 insulin aggregation, absorbance 650 nm, 90 min. 350,000 tested, 0.05% active;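 active = mean replicate inhibition above about 25%, with every replicate also reaching it, limit read from the data, passing the limit was not always enough; inconclusive = only one of those two criteria met; inactive = neither criterion met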
# Target sequence (Q15084 whole entry, looked up): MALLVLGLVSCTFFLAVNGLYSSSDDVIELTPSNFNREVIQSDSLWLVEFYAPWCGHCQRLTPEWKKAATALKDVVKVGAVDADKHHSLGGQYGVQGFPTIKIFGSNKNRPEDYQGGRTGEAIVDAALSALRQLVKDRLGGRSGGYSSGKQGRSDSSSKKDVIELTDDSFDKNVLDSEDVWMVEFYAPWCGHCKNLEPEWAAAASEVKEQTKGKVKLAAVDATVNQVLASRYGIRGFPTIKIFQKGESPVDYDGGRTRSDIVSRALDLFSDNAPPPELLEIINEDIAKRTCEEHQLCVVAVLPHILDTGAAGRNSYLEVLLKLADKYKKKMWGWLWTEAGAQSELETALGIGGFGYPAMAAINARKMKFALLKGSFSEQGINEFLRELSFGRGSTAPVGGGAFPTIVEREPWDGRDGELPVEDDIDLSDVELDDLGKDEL
# CFTR F508del cor: correctors of CFTR F508del function in bronchial epithelial cells; activity (quench increase), % at 7.58 µM; AID 720511; 350,000 tested, 0.36% active; CFBE cells, YFP halide quenching; stimulated with forskolin plus potentiator P3; % fluorescence drop versus neutral controls;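 active = mean added fluorescence quench of at least 8% versus neutral control, with both replicates also reaching 8%; inconclusive = only one of the mean or replicate conditions met; inactive = mean below 8% and not both replicates reaching 8%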;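 also: cells transiently co-express mutant CFTR-F508del with the halide-sensitive YFP; corrector assay measuring rescue of mutant channel to the surface after 24 h compound exposure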
# Numbers without * were called inactive; ? = inconclusive; . = no result shown. Shown are actives, neighbours in structure and some others; about 2.3% of the full set was active somewhere.
SMILES,DENV2 CPE,Statin myotox sup,Cneo AK release,PDI turbidity,ERp5 inh,CFTR F508del cor
Cc1cc(C)cc(N(C(C)C(=O)NCCC2=CCCCC2)S(C)(=O)=O)c1 (stereo not drawn),2,93*,2,4,8,-3
C[C@@H]1CN([C@H](C)CO)C(=O)c2cc(NC(=O)Nc3ccc(F)cc3)ccc2O[C@@H](C)CCCCO[C@H]1CN(C)S(C)(=O)=O,-14,.,8,.,.,1
COC(=O)C[C@@H]1CC[C@@H]2[C@@H](COc3ccc(NS(=O)(=O)c4cccc(F)c4)cc3C(=O)N2C)O1,-6,-10,-7,.,2,1
CCCC#Cc1ccc2c(c1)O[C@@H](CN(C)C(=O)c1cnccn1)[C@H](C)CN([C@H](C)CO)S2(=O)=O,1,-24,-3,.,4,3
O=C(C[C@H]1CC[C@H]2[C@@H](COC[C@@H](O)CN2C(=O)Nc2cc(Cl)cc(Cl)c2)O1)N1CCCCC1,30*,-9,45,.,-18,4
O=C(CSc1ccc(Cl)cc1)Nc1ccccc1N1CCN(C(=O)c2ccc(Cl)cc2)CC1,-13,.,.,-2,2,-3
Cc1c(C(=O)Nc2cccc(F)c2)cnn1-c1ccccc1,50*,-27,-7,2,0,-2
C[C@@H]1CN([C@@H](C)CO)C(=O)c2cccc(NC(=O)Nc3ccc4c(c3)OCO4)c2O[C@H]1CN(C)Cc1ccc2c(c1)OCO2,22*,-15,-3,.,4,1
CCOc1ccc(C(F)(F)F)cc1NC(C)=O,.,96*,-2,0,.,.
C[C@H](CO)N1C[C@H](C)[C@H](CN(C)C(=O)Cc2ccccc2)OCCCC[C@H](C)Oc2ccc(NC(=O)Nc3ccccc3)cc2C1=O,-7,.,1,.,6,-1
NNC(=O)c1cc(-c2ccc(O)cc2)nc2ccc(Br)cc12,3,8,-3,40*,10,4
O=C(c1cccnc1)N1CC2(C1)[C@H](c1ccccc1)[C@H](CO)N2C(=O)C1CCC1,44*,.,.,.,4,3
O=C(CSc1ncnc2c1oc1ccccc12)Nc1cccc(Cl)c1,.,1,1,2,.,.
Cc1noc(C)c1NC(=O)Nc1ccc2c(c1)C(=O)N([C@H](C)CO)C[C@@H](C)[C@H](CN(C)Cc1ccccc1)O2,-7,1,0,.,-2,-1
O=C(NC1CCCCC1)C1CCN(C(=O)NCc2ccccc2)CC1,.,103*,-2,10,.,.
Cc1noc(C)c1NC(=O)Nc1ccc2c(c1)C(=O)N([C@@H](C)CO)C[C@H](C)[C@@H](CN(C)Cc1ccccc1)O2,29*,-15,-4,.,-3,-1
CC(C)NC(=O)Nc1ccc2c(c1)C(=O)N(C)[C@H]1CC[C@@H](CC(=O)Nc3ccccc3)O[C@@H]1CO2,-4,5,5,.,-2,0
C[C@@H]1CN([C@@H](C)CO)C(=O)Cc2cc(NC(=O)Nc3cccc4ccccc34)ccc2O[C@H]1CN(C)Cc1ccc2c(c1)OCO2,-4,75*,0,.,-3,1
Cc1ccc(C(=O)COC(=O)c2cc(Cl)nc3ccccc23)cc1,.,-8,0,6,.,.
CCOC(=O)N1CCN(C(C(=O)NC2CCCC2)C(C)C)CC1 (stereo not drawn),30*,.,.,.,0,0
Cn1c(N)c(C(=O)COC(=O)Cc2ccc(Cl)c(Cl)c2)c(=O)n(C)c1=O,57*,1,-5,3,-4,-3
O=C(O)/C=C\C(=O)Nc1ccccc1C(=O)N1CCN(c2ccc(Cl)cc2)CC1,.,88*,1,-5,.,.
CO/N=C/c1ccc(Sc2ccccc2)c([N+](=O)[O-])c1,.,2,-2,-17,.,.
O=C(CCN1CCCCC1)NCC[C@@H]1CC[C@@H](NC(=O)Nc2ccc(Cl)cc2)[C@H](CO)O1,?,2,64,.,-3,-1
